MT1-MMP act inh: blocks activation of human MT1-MMP; GFP/RFP ratio change, % at 20 µM; P50281; 360,000 compounds, 0.061% hits; HT1080 RFP-PRO-GFP cells, GFP/RFP ratio fluorescence, overnight; percent of plate control window, DMSO zero;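 active means GFP/RFP ratio change of at least 30% with cell ATP level not reduced by more than half and red fluorescence within 50% of control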
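Assay system: HT1080 RFP-PRO-GFP cells | Dosing: 20 µM single dose, 1% DMSO | Incubation: Cells overnight before dosing, compound overnight, 37 °C, 5% CO2 | Evaluation: GFP/RFP fluorescence ratio | Control set: DMSO-only wells and HT1080 RFP-L50D-GFP cell wells as references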
GRIN3A LBD mod: modulates the human NR3A ligand-binding domain; 340,000 compounds, 2.5% hits; Tm shift relative to glycine control, % at 25 µM; NR3A LBD differential scanning fluorimetry, Tm shift; 0% = protein alone, 100% = glycine-bound protein;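 active means melting temperature shift of at least 10% of the positive control shift, at one fixed dose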
SKN-1 block: C. elegans SKN-1 inhibition; C. elegans VP596 Pgst-4::GFP/RFP ratio, acrylamide-induced, 24 h; inhibition, % at 21.8 µM; 360,000 compounds, 0.49% hits; AID 624304;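 active means interference check ratio from 0.5 to 1.5 plus GFP to RFP signal ratio inhibition reaching or exceeding a fixed threshold, cut at about 30% in these data, passing the limit was not always enough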
ADAM10 inh: inhibitors of human ADAM10 | O14672 | 370,000 compounds, 0.62% hits | inhibition, % at 7 µM | recombinant ADAM10, EDANS/DABCYL FRET peptide cleavage, 3 h;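 active means inhibition above a per-campaign cutoff equal to the mean of compounds falling between control-based bounds plus 3 SD, cut at about 20% in these data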
MPTP inh: permeability transition pore inhibition; isolated mouse mitochondria, Ca2+ swelling absorbance, 30 min; inhibition, % at 10 µM; 360,000 compounds, 1.4% hits; AID 602449;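 active means inhibition of 50% or more, scaled per plate between neutral and stimulator controls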
ADAM17 inh: ADAM17 inhibition, QFRET primary screen; 370,000 compounds, 0.83% hits; AID 720648; recombinant ADAM17, EDANS/DABCYL FRET peptide cleavage; P78536; inhibition, % at 6.95 µM;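 active means inhibition above the mean of compounds lying between control limits plus 3 SD, set per campaign, cut at about 8.5% in these data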
Target sequence (P78536 215-824 limits assumed): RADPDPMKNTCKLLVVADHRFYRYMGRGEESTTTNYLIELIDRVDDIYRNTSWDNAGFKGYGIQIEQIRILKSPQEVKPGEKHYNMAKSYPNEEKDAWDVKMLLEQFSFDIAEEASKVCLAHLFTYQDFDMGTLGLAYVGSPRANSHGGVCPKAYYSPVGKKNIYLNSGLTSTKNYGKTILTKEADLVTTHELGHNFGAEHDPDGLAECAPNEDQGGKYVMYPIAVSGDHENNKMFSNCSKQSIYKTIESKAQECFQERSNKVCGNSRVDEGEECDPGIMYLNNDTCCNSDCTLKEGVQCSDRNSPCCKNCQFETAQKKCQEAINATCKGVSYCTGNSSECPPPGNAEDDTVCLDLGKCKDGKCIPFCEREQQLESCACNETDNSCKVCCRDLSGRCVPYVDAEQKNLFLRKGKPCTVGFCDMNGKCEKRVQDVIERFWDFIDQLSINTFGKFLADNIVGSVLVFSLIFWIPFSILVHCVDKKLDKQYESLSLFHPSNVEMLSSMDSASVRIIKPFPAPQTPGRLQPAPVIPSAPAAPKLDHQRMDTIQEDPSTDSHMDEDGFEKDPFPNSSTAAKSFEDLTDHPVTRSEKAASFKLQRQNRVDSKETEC
Large screens that a line does not name were inactive. Only some compounds are listed: those with a hit (about 4.7% of all), similar ones and a draw of the others.

CCC(c1nnnn1C(C)(C)CC)N(CCCO)Cc1cc2cc(C)cc(C)c2[nH]c1=O (stereo not drawn)	none
Oc1ccc2ccccc2c1CNc1ccccc1	none
Cc1cc(C)c(NS(=O)(=O)c2ccc(NC(=O)c3cccs3)cc2)c(C)c1	GRIN3A LBD mod 25
CN1/C(=C\C(=O)COC(=O)CNC(=O)c2ccc3ccccc3c2)C(C)(C)c2ccccc21	SKN-1 block 40
CC(NC(=O)c1ccc(Cl)c(Cl)c1)c1ccc(-c2ccccc2)cc1 (stereo not drawn)	GRIN3A LBD mod 16
COC(=O)CCCC(=O)NC1CC(C)(C)Cc2c1cnn2-c1ccc(C)cc1 (stereo not drawn)	none
CC(=O)Oc1ccc(C(=O)Cc2ccc3ccccc3n2)c(O)c1C	GRIN3A LBD mod 12
CN1CCN(C(=O)c2cc(Cl)cc(Cl)c2)CC1	none
CC(=O)Oc1ccc(-c2csc(Nc3ccc(Cl)cn3)n2)cc1	GRIN3A LBD mod 32
C=CCn1c(C)nnc1SCC(=O)c1[nH]c(C)c(C(C)=O)c1C	none
CSC1SCC2C(=O)N(C)C(C(C)C)C(=O)OCC(NC(=O)c3cnc4ccccc4n3)C(=O)NC(C)C(=O)N(C)C1C(=O)N(C)C(C(C)C)C(=O)OCC(NC(=O)c1cnc3ccccc3n1)C(=O)NC(C)C(=O)N2C (stereo not drawn)	SKN-1 block 42
COc1ccc(C(CNC(=O)c2cccc(S(=O)(=O)Nc3ccc(F)cc3)c2)N2CCOCC2)cc1 (stereo not drawn)	none
N#Cc1ccc(Nc2nc(-c3ccc(O)cc3O)cs2)cc1C(F)(F)F	GRIN3A LBD mod 23 (no result: ADAM10 inh, ADAM17 inh)
Cc1ccc(NC(=O)C(=O)NCc2ccc(/C=C(/C#N)C(=O)NCc3cccnc3)o2)cc1	none
COc1ccc(N/N=C(\C#N)C(N)=O)cc1	none
Cc1ccccc1SCC(=O)OCC(=O)Nc1sccc1C(N)=O	none
COc1cc(C2SCC(=O)N2Cc2ccccc2)ccc1O (stereo not drawn)	none
COc1ccc(NC(=O)CN(C)C(=O)/C=C/c2cn(-c3ccccc3)nc2-c2ccc(F)cc2)cc1	GRIN3A LBD mod 10
COc1ccc(CCNC(=O)c2cnn3ccccc23)c(OC)c1OC	none
O=C(NC1CC1)c1ccc(NS(=O)(=O)c2ccc(F)cc2)cc1	GRIN3A LBD mod 27
Cc1ccc(Cl)c(N/C=C/C(=O)c2ccccc2)c1	SKN-1 block 50.6
O=C(NC1CCCCC1)C1CCCN(S(=O)(=O)c2cnc[nH]2)C1 (stereo not drawn)	none
CCc1ccc(-c2cc(C)no2)cc1S(=O)(=O)NCCc1ccccc1	none
CCOc1ccc(CCN2C(=S)N([C@@H](CC(C)C)CN3CCCC3CN3C(=S)NC[C@@H]3Cc3ccc(O)cc3)C[C@@H]2Cc2ccccc2)cc1 (stereo partly drawn)	GRIN3A LBD mod 30.5
COc1cc(/C=N/c2oc(-c3ccccc3)cc2C#N)ccc1O	GRIN3A LBD mod 33
Cc1cc(C)cc(C(=O)N2CCC(CCC(=O)NC3CC3)CC2)c1	none
CCCCn1nnnc1C(c1ccccc1)N1CCN(c2ccccc2)CC1 (stereo not drawn)	none (no result: GRIN3A LBD mod)
COc1ccc(CNC(=O)c2cnc(C)cn2)cc1	none
Cc1cc(OCC(=O)NNC(=O)c2cccc(F)c2)ccc1Cl	none
O=C1c2ccccc2CCc2ccc(Br)cc21	SKN-1 block 36
COc1ccc(Br)cc1/C=C(\C(=O)O)c1ccc(S(=O)(=O)N2CCCCC2)s1	none
Cc1ccc(S(=O)(=O)Nc2ccccc2C=Nc2cccc(C)c2C)cc1	none
CCOC(=O)Cc1csc(NC(=O)c2sc3nc4cc(C)ccc4cc3c2N)n1	GRIN3A LBD mod 28.0
O=C(CN1CCN(C(=O)CCC(=O)N2CCC(c3ccccc3)=N2)CC1)Nc1ccc(F)cc1	GRIN3A LBD mod 18
FC(F)(F)C(F)(F)C(F)(F)c1nc2nc(Cl)c(Cl)nc2[nH]1	none (no result: GRIN3A LBD mod)
N#C/C(=C(/O)COC(=O)CSc1ccc2ccccc2c1)c1nc2ccccc2[nH]1	GRIN3A LBD mod 20
Cc1nc2ccc(F)cc2cc1C(=O)NCc1ccco1	none
Cc1cccc(NCc2nc3ccccc3n2C)c1	none
COC(=O)c1sccc1NC(=O)c1cccnc1	GRIN3A LBD mod 669.0
COc1ccc(OC)c(NC(=O)Nc2nc(CN(C)C)cs2)c1	none (no result: GRIN3A LBD mod)
Cc1cc(C(=O)NNC(=O)c2nn(C)c(=O)c3ccccc23)c(C)o1	none
COc1ccc(NC(=O)CSc2nc(N3CCCCC3)nc(N3CCCCC3)n2)cc1	GRIN3A LBD mod 13
Cc1ccc(Oc2ncccc2/C=N/OCc2ccc(Cl)cc2Cl)cc1	GRIN3A LBD mod 14.0
CC(=O)N(CCC1(c2ccc(C)cc2)CCOC(C(C)C)C1)Cc1ccco1 (stereo not drawn)	none
Cc1cc(NCc2ccccn2)ccc1Br	GRIN3A LBD mod 11
CCN(CC(=O)Nc1ccc(NC(C)=O)cc1)CC(=O)Nc1ccccc1C(=O)c1ccccc1	none
O=C(C[C@H]1C/C=C\CC[C@@H](Cc2ccc(F)cc2)C(=O)OC[C@H]2CCCN2C1=O)N[C@H](CO)Cc1ccccc1	none
CC1CC(C)(C)CC2(C1)NC(=O)N(CC(=O)NCCc1c[nH]c3ccccc13)C2=O (stereo not drawn)	none
CCOc1ccc(-n2c(=S)sc3c(=O)n(-c4ccc(F)cc4)c(SCC(=O)O)nc32)cc1	GRIN3A LBD mod 15
OCc1ccccc1NC(=S)Nc1cccnc1	none
Cc1nn(-c2nc(-c3ccco3)cc(C(F)(F)F)n2)c(C)c1Cl	none
CC(C)(C)c1ccc(CSc2nnc(-c3ccccn3)n2Cc2ccco2)cc1	GRIN3A LBD mod 20.0
COC(=O)Cc1ccc(NC(=S)NCCSc2ccc(C)cc2)cc1	none
O=C(Cc1ccc(Cl)cc1)Nc1ccccc1Sc1ccccc1	GRIN3A LBD mod 15
CC1(C)CC(=O)C=C(NNC(=O)C2CCCCC2)C1	none
N#C/C(=C\c1c[nH]c2ccc(Br)cc12)c1ccccn1	GRIN3A LBD mod 22
NC(=S)N/N=C/c1ccc2ccccc2c1	GRIN3A LBD mod 17.6
Cc1ccc(NC(=O)c2cc(-c3cc(Cl)ccc3O)n[nH]2)cc1C	GRIN3A LBD mod 29.2
CS(=O)(=O)N1CCc2cc(S(=O)(=O)Nc3ccc4c(c3)OCCO4)ccc21	none
Cc1ccccc1OCCC(=O)OCC(=O)N1CCN(S(=O)(=O)c2ccc(Cl)cc2)CC1	GRIN3A LBD mod 11
CC(NC(=O)c1cc(COc2ccccc2)on1)c1nccs1 (stereo not drawn)	SKN-1 block 35
CCC(C)NC(=O)COC(=O)c1cccnc1Nc1ccccc1F (stereo not drawn)	none
O=C(CSc1nnnn1C1CCCC1)Nc1cccc(NC(=O)c2ccco2)c1	none
CC1CCCC(NC(=O)COC(=O)c2ccccc2Sc2ccccc2C#N)C1C (stereo not drawn)	GRIN3A LBD mod 16
O=C(NCCS(=O)CCNC(=O)C(F)(F)F)C(F)(F)F	none
[NH-]c1ncnc2c1N=C[N+]2=CC=CCO	GRIN3A LBD mod 14
CC(=O)Oc1ccc(C(=O)Cc2ccccn2)c(O)c1	none
Cc1cccc(C)c1OCC(=O)Nc1nnc(C2CCCO2)s1 (stereo not drawn)	SKN-1 block 37
